Experiment [1] concerns Canis familiaris. Briefly: % inhibition of Histamine-stimulated gastric acid secretion in Heidenhain pouch dog at 4 uM/kg, on peroral administration of the compound. Format: functional, Canis lupus familiaris, Stomach. The method in brief: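 Heidenhain pouch dogs with histamine-stimulated acid secretion; compound given orally as a dry powder in a hard gelatin capsule; inhibition of acid secretion measured.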

Experiment [2] deals with Canis familiaris. Briefly: % inhibition of Histamine-stimulated gastric acid secretion in Heidenhain pouch dog at 1 uM/kg, on peroral administration of the compound. Format: functional, Canis lupus familiaris, Stomach. The settings on record: in the assay text read “on iv administration” for “on peroral administration”.
Experiment [3] relates to Rattus norvegicus. Briefly: Inhibition of pentagastrin stimulated gastric acid secretion in anesthetized rat at 10 uM/kg, on iv administration of the compound. In kind it is functional, Stomach. A digest of the protocol: (§1)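 Anaesthetized rat with lumen-perfused stomach; acid secretion induced by pentagastrin; compound given intravenously; inhibition of acid output recorded.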

Experiment [4] concerns the target Potassium-transporting ATPase (Sus scrofa, UniProt P19156). Briefly: Inhibition of K+ stimulated gastric ATPase activity. Format: tissue-based, Stomach. The method in brief:
(§2)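 K+-stimulated ATPase activity measured in a lyophilized gastric vesicle preparation at pH 7; enzyme concentration estimated at around 2 nM from 32P-ATP binding.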

Experiment [5] has as its system Rattus norvegicus. Kind of experiment: Inhibition of pentagastrin stimulated gastric acid secretion in anesthetized rat at 10 uM, on iv administration of the compound. In kind it is functional, Stomach. The method in brief:
as §1

The target in experiment [6] is Potassium-transporting ATPase (Sus scrofa) (UniProt P18434+P19156). Kind of experiment: Inhibition of K+ stimulated gastric ATPase activity at 100 uM. Format: tissue-based. The settings on record: Stomach. A digest of the protocol: as §2
Experiment [7] deals with Canis familiaris. Briefly: % inhibition of Histamine-stimulated gastric acid secretion in Heidenhain pouch dog at 1 umol/kg on iv administration of the compound. Format: functional. The following applies: Canis lupus familiaris, Stomach.
Experiment [8] relates to Rattus norvegicus. Briefly: Inhibition of pentagastrin stimulated gastric acid secretion in anesthetized rat on iv administration of the compound. Format: functional. The settings on record: Stomach. The method in brief:
as §1

Experiment [9] deals with Canis familiaris. Kind of experiment: % inhibition of Histamine-stimulated gastric acid secretion in Heidenhain pouch dog at 4 uM/kg. Format: functional, Canis lupus familiaris, Stomach.
Experiment [10] relates to Canis familiaris. Kind of experiment: % inhibition of Histamine-stimulated gastric acid secretion in Heidenhain pouch dog at 1 uM/kg. Format: functional, Canis lupus familiaris, Stomach.

Potassium-transporting ATPase, sequence (P18434 whole entry): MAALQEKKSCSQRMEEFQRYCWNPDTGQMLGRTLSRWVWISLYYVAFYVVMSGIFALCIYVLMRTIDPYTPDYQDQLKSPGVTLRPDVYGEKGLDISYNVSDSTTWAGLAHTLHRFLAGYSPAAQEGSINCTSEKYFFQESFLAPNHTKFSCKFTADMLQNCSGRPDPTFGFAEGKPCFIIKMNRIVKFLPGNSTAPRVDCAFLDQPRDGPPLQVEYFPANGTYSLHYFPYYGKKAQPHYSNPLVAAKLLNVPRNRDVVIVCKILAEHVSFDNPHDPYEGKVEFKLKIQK
Potassium-transporting ATPase, sequence (P19156 whole entry): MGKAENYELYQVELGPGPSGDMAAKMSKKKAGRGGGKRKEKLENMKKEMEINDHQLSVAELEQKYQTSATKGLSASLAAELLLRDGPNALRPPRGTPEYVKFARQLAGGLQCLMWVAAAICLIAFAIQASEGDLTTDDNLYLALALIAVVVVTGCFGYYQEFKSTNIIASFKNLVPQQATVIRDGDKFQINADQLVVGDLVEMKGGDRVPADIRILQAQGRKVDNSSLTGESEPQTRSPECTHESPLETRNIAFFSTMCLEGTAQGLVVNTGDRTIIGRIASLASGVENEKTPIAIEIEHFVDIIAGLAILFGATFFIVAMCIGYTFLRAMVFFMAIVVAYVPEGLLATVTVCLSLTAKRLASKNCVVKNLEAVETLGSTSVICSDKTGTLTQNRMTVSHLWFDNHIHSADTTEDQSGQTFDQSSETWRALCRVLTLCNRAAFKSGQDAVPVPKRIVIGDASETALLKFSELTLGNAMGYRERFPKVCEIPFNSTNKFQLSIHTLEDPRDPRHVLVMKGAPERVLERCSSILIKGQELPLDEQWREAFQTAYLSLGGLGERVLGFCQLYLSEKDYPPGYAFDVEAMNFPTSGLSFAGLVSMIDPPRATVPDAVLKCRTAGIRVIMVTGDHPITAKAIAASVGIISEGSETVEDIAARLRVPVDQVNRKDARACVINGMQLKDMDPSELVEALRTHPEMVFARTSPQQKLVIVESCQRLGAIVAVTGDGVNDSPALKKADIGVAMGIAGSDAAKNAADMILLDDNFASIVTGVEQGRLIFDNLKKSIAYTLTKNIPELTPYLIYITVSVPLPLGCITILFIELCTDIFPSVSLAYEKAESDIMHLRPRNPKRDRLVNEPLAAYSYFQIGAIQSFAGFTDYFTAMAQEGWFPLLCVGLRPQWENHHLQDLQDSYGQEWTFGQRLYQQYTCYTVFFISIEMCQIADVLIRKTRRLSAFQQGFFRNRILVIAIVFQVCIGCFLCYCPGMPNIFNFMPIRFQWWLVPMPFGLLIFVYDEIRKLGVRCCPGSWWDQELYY

For the compound `Cc1ccccc1Nc1nc(N(C)c2ccccc2)c2sccc2n1`, the Inhibition (commonly the percentage by which the read-out fell short of the control) is on record as 12% in the experiment with Canis familiaris [1], 84% with Canis familiaris [2] and 50% in the experiment on Rattus norvegicus [3]. Moreover, the IC50 – broadly, the concentration at which inhibition is half-maximal – in experiment [4] came to 19 nM.

`Cc1ccccc1Nc1ncnc2ccccc12` returned an Inhibition in the experiment on Rattus norvegicus [5] of 9%. In addition, in experiment [6], the inhibition (usually the change of the read-out against control, counted positive when it falls) came out at 28%.

Regarding `COc1cccc2c(Nc3ccccc3C)nc(N)nc12`, in the experiment with Canis familiaris [1], the Inhibition is 0%. Also, in the experiment on Canis familiaris [7], the inhibition in vivo (usually the percentage by which the read-out fell short of the control) at 1 µmol/kg is 39%. This compound gave a concentration for half-maximal inhibition (IC50) in experiment [4] of 80 nM. For the same compound, the ED50 (in general, the midpoint of the dose-response relation) in the experiment on Rattus norvegicus [8] worked out at 7.11 µmol/kg.

In the case of `COc1cccc2c(N(C)c3ccccc3)nc(Nc3ccccc3C)nc12`, the Inhibition stood at 44% in the experiment with Canis familiaris [9] and 79% in the experiment with Canis familiaris [10]. Also, the IC50 in experiment [4] was found to be 42 nM. The same compound registered an ED50 with Rattus norvegicus [8] of 1.39 µmol/kg.
